High-throughput results: PubChem BioAssay, The Scripps Research Institute Molecular Screening Center
In the library only some 1.6% were active in any assay of this set; here they are far more common.
PLC-gamma1 inh: blocks human PLC-gamma1 enzyme activity. P19174. purified PLC-gamma1, fluorogenic substrate, fluorescence. inhibition, % at 12.2 µM. actives 0.84% (n = 370,000); in the data active means inhibition above about 9.5%
PLCb3 inh: blocks human PLC-beta3 enzyme activity; Q01970; Purified PLC-beta3, fluorogenic substrate, fluorescence; inhibition, % at 12.2 µM; actives 0.18% (n = 370,000)
sPLA2-III inh: Blocks human group III sPLA2 activity; actives 0.56% (n = 370,000); inhibition, % at 12.2 µM; QFRET BODIPY PC-A2 liposome hydrolysis, fluorescence; Q9NZ20; AID 743126;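 active means inhibition above mean plus 3 SD of compounds lying within the high and low control bounds, cut at about 19% in these data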
Target sequence (Q9NZ20 whole entry, looked up): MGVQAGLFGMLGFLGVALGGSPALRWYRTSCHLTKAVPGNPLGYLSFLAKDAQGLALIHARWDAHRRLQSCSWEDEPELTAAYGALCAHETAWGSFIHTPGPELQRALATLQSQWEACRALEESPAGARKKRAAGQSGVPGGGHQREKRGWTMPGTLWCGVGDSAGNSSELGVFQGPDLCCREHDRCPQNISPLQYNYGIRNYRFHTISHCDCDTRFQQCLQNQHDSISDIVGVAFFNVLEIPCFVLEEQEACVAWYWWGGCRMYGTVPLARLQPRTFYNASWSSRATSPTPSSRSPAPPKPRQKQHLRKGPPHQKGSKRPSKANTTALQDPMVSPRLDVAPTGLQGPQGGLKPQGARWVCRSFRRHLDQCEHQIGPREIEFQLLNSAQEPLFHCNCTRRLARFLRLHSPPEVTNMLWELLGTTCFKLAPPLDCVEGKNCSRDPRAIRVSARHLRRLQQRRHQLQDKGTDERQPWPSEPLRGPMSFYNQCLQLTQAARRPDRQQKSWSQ
procasp7 counter: counter-screen: procaspase-7 (human) activation. P55210. recombinant procaspase-7, Ac-DEVD-pNA absorbance 405 nm; D23A/D198A/D206A triple mutant, cannot self-cleave; scale: DMSO 0, 5 µM enzyme 100. activation, % at 8.5 µM. actives 0.093% (n = 330,000);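 active means percent activation above the screen-wide mean plus 3 SD, cut at about 25% in these data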
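Detection: p-Nitroaniline absorbance at 405 nm, read at 0 and 120 min; system: Uncleavable procaspase-7 mutant enzyme; evaluation: % activation from two-timepoint absorbance difference, scaled to controls; times: 1 h enzyme–compound preincubation and 2 h substrate reaction, both 25 °C; buffer or medium: Zinc-free HEPES pH 7.4 with 300 mM NaCl, 0.01% Triton X-100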
proCasp3 act: activates human procaspase-3. P42574. actives 0.11% (n = 330,000). activation, % at 8.5 µM. recombinant procaspase-3 D3A, Ac-DEVD-pNA absorbance 405 nm. AID 463141;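 active means activation above the mean of all tested compounds plus 3 SD, cut at about 21% in these data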
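Assay system – Procaspase-3 D3A mutant, all three cleavage aspartates alanine · Controls – DMSO-only low control, 5 µM PC-3 D3A high control · Schedule – 1 h compound preincubation, 2 h substrate hydrolysis at 25 °C · Signal – 405 nm absorbance of p-nitroaniline, reads at 0 and 120 min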
PLCgamma1 ctr: inhibits human PLC-gamma1 in PLC-beta3 counter-screen | actives 3.1% (n = 3,300) | inhibition, % at 12.3 µM | AID 743258 | shares compounds with PLC-gamma1 inh | purified PLC-gamma1, fluorogenic substrate, fluorescence; in the data active means inhibition above about 9.5%
PLCb3 confirm: confirmation of human PLC-beta3 inhibitors; shares compounds with PLC-gamma1 inh; purified PLC-beta3, fluorogenic substrate fluorescence; inhibition, % at 12.3 µM; actives 1% (n = 3,300); AID 743261
A number is an active result. Unless noted, no stated cut-off is given here; in the data, active means inhibition above about 11%; inactive means the rest.

CCOC(=O)C1CCN(Cc2ccc(O)c(OC)c2)CC1 was read as PLC-gamma1 inh 12, PLCb3 inh inactive, sPLA2-III inh inactive, procasp7 counter inactive, proCasp3 act inactive, PLCgamma1 ctr inactive and PLCb3 confirm inactive.
`Cc1nn(-c2ccc(Cl)c(Cl)c2Cl)c(=O)c2ccccc12` gave PLC-gamma1 inh 10.6, PLCb3 inh inactive, sPLA2-III inh inactive, procasp7 counter inactive, proCasp3 act inactive, PLCgamma1 ctr inactive and PLCb3 confirm inactive.
For CCOC(=O)c1c(C)nc(C)c(C(=O)OCC)c1-c1ccc(Br)cc1 the results were PLC-gamma1 inh 12, PLCb3 inh inactive, sPLA2-III inh inactive, procasp7 counter inactive, proCasp3 act inactive, PLCgamma1 ctr inactive and PLCb3 confirm inactive.
`CCCOC1CCCN(C(=O)c2ccc(OC)c(OC3CCN(C(C)C)CC3)c2)C1` (stereo unspecified) gave PLC-gamma1 inh inactive, PLCb3 inh inactive, sPLA2-III inh inactive, procasp7 counter inactive and proCasp3 act inactive.
Screening O=C(NCCOc1ccccc1)c1ccc2c(c1)OCO2 returned PLC-gamma1 inh 13, PLCb3 inh inactive, sPLA2-III inh inactive, procasp7 counter inactive, proCasp3 act inactive, PLCgamma1 ctr inactive and PLCb3 confirm inactive.
O=C(O)c1ccc(N(Cc2ccccc2)S(=O)(=O)c2ccccc2)cc1 was read as PLC-gamma1 inh inactive, PLCb3 inh inactive, sPLA2-III inh inactive, procasp7 counter inactive and proCasp3 act inactive.
`COc1ccc(C2C(C(=O)Nc3ccc(F)cc3)CCC(=O)N2c2ccc(OC)cc2)cc1` (stereo unspecified) gave PLC-gamma1 inh inactive, PLCb3 inh inactive and sPLA2-III inh inactive.
For CC1Cc2ccccc2N1C(=O)CSc1nc(-c2ccco2)cc(C(F)(F)F)n1 (stereo unspecified) the results were PLC-gamma1 inh 12.8, PLCb3 inh inactive, sPLA2-III inh inactive, procasp7 counter inactive, proCasp3 act inactive, PLCgamma1 ctr inactive and PLCb3 confirm inactive.
CCCCNc1c(-c2cccc(-c3cc(C(C)=O)cs3)c2)nc2ccc(C)cn12 was read as PLC-gamma1 inh 9.7, PLCb3 inh inactive, sPLA2-III inh inactive, procasp7 counter inactive, proCasp3 act inactive, PLCgamma1 ctr inactive and PLCb3 confirm inactive.
For CCc1nc2ccc(C(=O)N3CCN(C(=O)c4ccco4)CC3)cn2c1N(CC)Cc1cccc(Br)c1 the results were PLC-gamma1 inh inactive, PLCb3 inh inactive and sPLA2-III inh inactive.
Screening O=C1CCCCC1CCc1ccncc1 (stereo unspecified) returned PLC-gamma1 inh inactive, PLCb3 inh inactive and sPLA2-III inh inactive.
CN(CC(=O)Nc1ccccc1Br)C(=O)c1cccn1C was read as PLC-gamma1 inh inactive, PLCb3 inh inactive, sPLA2-III inh inactive, procasp7 counter inactive and proCasp3 act inactive.
CCN(CC)CCCNC(=O)C1CCC(=O)N(c2ccc(OC)cc2)C1c1ccc(F)cc1 (stereo unspecified) was read as PLC-gamma1 inh 12, PLCb3 inh inactive, sPLA2-III inh inactive, procasp7 counter inactive, proCasp3 act inactive, PLCgamma1 ctr inactive and PLCb3 confirm inactive.
`Cc1cn(-c2cccnc2)c(C)c1CNC[C@H]1O[C@@H](n2cnc3c(N)ncnc32)[C@H](O)[C@@H]1O` gave PLC-gamma1 inh inactive, PLCb3 inh inactive, sPLA2-III inh inactive, procasp7 counter inactive and proCasp3 act inactive.
For CC12CCC(C/C1=N/O)C2(C)C (stereo unspecified) the results were PLC-gamma1 inh 10, PLCb3 inh inactive, sPLA2-III inh inactive, procasp7 counter inactive, proCasp3 act inactive, PLCgamma1 ctr inactive and PLCb3 confirm inactive.
Screening O=Cc1cc(N=Nc2cccc(C(=O)O)c2)ccc1O returned PLC-gamma1 inh 14, PLCb3 inh inactive, sPLA2-III inh inactive, procasp7 counter inactive, proCasp3 act inactive, PLCgamma1 ctr 29 and PLCb3 confirm inactive.
`Cc1cccc[n+]1CC(=O)Nc1ccc([N+](=O)[O-])cc1Cl` gave PLC-gamma1 inh 14, PLCb3 inh inactive, sPLA2-III inh inactive, procasp7 counter inactive, proCasp3 act inactive, PLCgamma1 ctr inactive and PLCb3 confirm inactive.
CCCS(=O)(=O)NC(=O)C1(C)CCN(C(=O)c2cccs2)C1 (stereo unspecified) was read as PLC-gamma1 inh inactive, PLCb3 inh inactive and sPLA2-III inh inactive.
`CCCCOn1c(C)c(C(=O)OCC)c2c3no[n+]([O-])c3ccc21` gave PLC-gamma1 inh inactive, PLCb3 inh inactive, sPLA2-III inh inactive, procasp7 counter inactive and proCasp3 act inactive.
Screening O=C(O)CC(Cc1ccc(Cl)cc1)C(=O)Nc1cc(Cl)ccc1Cl (stereo unspecified) returned PLC-gamma1 inh 12, PLCb3 inh inactive, sPLA2-III inh inactive, procasp7 counter inactive, proCasp3 act inactive, PLCgamma1 ctr inactive and PLCb3 confirm inactive.
`O=C(Nc1ccc2c(c1)OCO2)c1cccc(S(=O)(=O)N2CCOCC2)c1` gave PLC-gamma1 inh inactive, PLCb3 inh inactive, sPLA2-III inh inactive, procasp7 counter inactive and proCasp3 act inactive.
Screening C=CCN1C(=O)[C@@H](CC(=O)NCCCCc2ccccc2)[C@]2(C(=O)OC)CCCCC=C12 returned PLC-gamma1 inh inactive, PLCb3 inh inactive and sPLA2-III inh inactive.
Screening COc1ccc(CCNC(=O)C2CCN(S(=O)(=O)c3cnc[nH]3)CC2)cc1OC returned PLC-gamma1 inh inactive, PLCb3 inh inactive, sPLA2-III inh inactive, procasp7 counter inactive and proCasp3 act inactive.
For COc1ccc2oc(C(=O)NC(C)c3ccccn3)c(C)c2c1 (stereo unspecified) the results were PLC-gamma1 inh inactive, PLCb3 inh inactive, sPLA2-III inh inactive, procasp7 counter inactive and proCasp3 act inactive.
`CC(C)CNC(=O)c1cc([N+](=O)[O-])ccc1N1CCOCC1` gave PLC-gamma1 inh 11, PLCb3 inh inactive, sPLA2-III inh inactive, procasp7 counter inactive, proCasp3 act inactive, PLCgamma1 ctr inactive and PLCb3 confirm inactive.
COC(=O)c1cccc(N2C(=O)C[C@](Sc3ccc(OC)cc3)(C(=O)N3CCOCC3)[C@H]2c2ccc(OC)cc2)c1 was read as PLC-gamma1 inh 14.8, PLCb3 inh inactive, sPLA2-III inh inactive, PLCgamma1 ctr inactive and PLCb3 confirm inactive.
For COc1ccc(NC(=O)CN(c2ccc(OC)c(Cl)c2)S(=O)(=O)c2ccccc2)c(OC)c1 the results were PLC-gamma1 inh 11, PLCb3 inh inactive, sPLA2-III inh inactive, procasp7 counter inactive, proCasp3 act inactive, PLCgamma1 ctr inactive and PLCb3 confirm inactive.
